Data: ChEMBL document CHEMBL1221398, “Chemical constituents of the deep reef caribbean sponges Plakortis angulospiculatus and Plakortis halichondrioides and their anti-inflammatory activities” (J Nat Prod, 2010)
Active and inactive are the calls of the source. The rule behind the calls is not given here.

Key:
HL-60 [1] = assay: Cytotoxicity against human HL60 cells up to 25 ug/mL
HL-60 [2] = assay: Antioxidant activity against PMA-treated human HL60 cells assessed as inhibition of ROS generation
RAW264.7 = assay: Cytotoxicity against mouse RAW264.7 cells up to 25 ug/mL
[3] = Inhibition of NF-kappaB-mediaated transcription in human SW1353 cells by reporter gene assay; type: cell-based
Summary of the method: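 Luciferase reporter gene assay for NF-κB-mediated transcription in SW 1353 cells, with parthenolide as positive control. A luciferase construct carrying SP-1 binding sites served as a control for nonspecific transcription inhibition.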

[4] = Inhibition of LPS-induced NOS activity in mouse RAW264.7 cells; type: cell-based
Summary of the method: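 Mouse RAW 264.7 macrophages were stimulated with LPS. iNOS activity was read as the decrease in nitrite production relative to untreated vehicle controls, with L-NMMA as positive control. Compounds were tested up to 25 µg/mL.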

[5] = Homo sapiens, SW1353, read-out: IC50

IC50 [3, 5] [µM]	IC50 ([4]; read-out: IC50) [µM]	IC50 ([3]; sw1353)	IC50 [4]	SMILES	Activity (HL-60 [1])	Activity (HL-60 [2])	Activity (RAW264.7)
				CC(=O)/C=C(/C)C(=O)/C(C)=C/C(C)=C/C(C)/C=C/c1ccccc1 (centres undefined)	Non-toxic	inactive	Non-toxic
				CC(=O)C/C(C)=C/C(C)/C=C/c1ccccc1 (centres undefined)	Non-toxic	inactive	Non-toxic
25.6	64.1			CCC(O)/C(C)=C/C(C)C(O)/C(C)=C/C(C)=C/C(C)/C=C/c1ccccc1 (centres undefined)	Non-toxic	inactive	Non-toxic
3.3				C=C1C(=O)O[C@@H]2C3O[C@]3(C)CC/C=C(\C)CC[C@@H]12 (some centres undefined)	Non-toxic	inactive	Non-toxic
27.9	30.4			CC1=C[C@](C)(/C=C/C=C/c2ccccc2)[C@](C)(C(=O)O)[C@H]2C(C)=C[C@@H](C)[C@H]12 [22,27-DINOR-ZYGGOMPHIC ACID B]	Non-toxic	inactive	Non-toxic
	19.9	Not Active		CCC1=C[C@@H](C)[C@@H]2C(C)=C[C@](C)(/C=C/C=C/c3ccccc3)[C@](C)(C(=O)O)[C@@H]12 [22-NOR-ZYGGOMPHIC ACID B]	Non-toxic	inactive	Non-toxic
0.47	54.9			CCC1=C[C@@H](C)[C@@H]2C(C)=C[C@@](/C=C/c3ccccc3)(CC)[C@](C)(C(=O)O)[C@@H]12 [24-NOR-SPICULOIC ACID B]	Non-toxic	inactive	Non-toxic
2.28	18.6			CC1=C[C@](C)(/C=C(C)/C=C/c2ccccc2)[C@](C)(C(=O)O)[C@H]2C(C)=C[C@@H](C)[C@H]12 [27-NOR-ZYGGOMPHIC ACID B]	Non-toxic	inactive	Non-toxic
27.2			Not Active	CCC1=C[C@@](/C=C/c2ccccc2)(CC)[C@](C)(C(=O)O)[C@H]2C(CC)=C[C@@H](C)[C@H]12 [SPICULOIC ACID B]	Non-toxic	inactive	Non-toxic
	> 101			CNC(=N)NCCC[C@H](N)C(=O)O [TILARGININE]	Non-toxic	inactive	Non-toxic
25.8	> 64.1			CCC1=C[C@@H](C)[C@@H]2C(C)=C[C@](C)(/C=C(C)/C=C/c3ccccc3)[C@](C)(C(=O)O)[C@@H]12 [ZYGGOMPHIC ACID B]	Non-toxic	inactive	Non-toxic
